Data: ChEMBL document CHEMBL4014335, “Activation of Phenyl 4-(2-Oxo-3-alkylimidazolidin-1-yl)benzenesulfonates Prodrugs by CYP1A1 as New Antimitotics Targeting Breast Cancer Cells” (J Med Chem, 2017)
One block for each compound: values may come before it. Active and inactive are the calls of the source. The calls are words filed in the database; no cut-off is given here.

Tests used:
MDA-MB-468 [1] = assay: Cell cycle arrest in human MDA-MB-468 cells assessed as accumulation at S phase at 8 nM after 24 hrs by DAPI-staining based FACS analysis (reference value: 17%); type: functional
MCF7 [2] = assay: Cell cycle arrest in human MCF7 cells assessed as accumulation at S phase at 8 nM after 24 hrs by DAPI-staining based FACS analysis (reference value: 10.6%); type: functional
MCF7 [3] = assay: Cell cycle arrest in human MCF7 cells assessed as accumulation at G2/M phase at 8 nM after 24 hrs by DAPI-staining based FACS analysis (reference value: 22.3%); type: functional
MDA-MB-231 [4] = assay: Cell cycle arrest in human MDA-MB-231 cells assessed as accumulation at G0/G1 phase at 8 nM after 24 hrs by DAPI-staining based FACS analysis (reference value: 70.7%); type: functional
MDA-MB-231 [5] = assay: Cell cycle arrest in human MDA-MB-231 cells assessed as accumulation at S phase at 8 nM after 24 hrs by DAPI-staining based FACS analysis (reference value: 9.7%); type: functional
MDA-MB-468 [6] = assay: Cytotoxicity against human MDA-MB-468 cells after 72 hrs in presence of CYP1A1 inhibitor quercetin by SRB assay; type: functional, cell-based
In short: (§1)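 MDA-MB-468 cells (5.0 x 10^3/well) seeded and incubated 24 h. Drug freshly dissolved in DMSO, given at 0.75 to 1.0 x 10^5 nM, together with subtoxic CYP inhibitor, for 72 h. Cells fixed with cold 10% TCA and stained with 0.1% sulforhodamine B. Bound dye taken up in 10 mM Tris, absorbance read at 530-565 nm. At least two experiments, triplicate cultures.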

CYP1A1 mRNA = assay: Upregulation of CYP1A1 mRNA expression in human MCF7 cells at 10 nM after 18 hrs by quantitative PCR analysis relative to control; type: ADME, cell-based; settings: read-out: FC
In short: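 MCF7 cells exposed to 10 nM drug for 18 and 24 h. RNA extracted with TriReagent, reverse-transcribed with M-MuLV, random hexamers and oligo(dT). 4 ng cDNA run in quadruplicate with SYBR Green, 40 cycles at 95 °C/60 °C. Relative expression by the 2^-ΔΔCt method, normalized to ACTB and B2M.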

Cytochrome P450 3A4 = Cytochrome P450 3A4 (Homo sapiens, UniProt P08684); assay: Prodrug activation assessed as human supersomes CYP3A4-mediated 3,4,5-trimethoxyphenyl 4-(2-oxoimidazolidin-1-yl)benzenesulfonate formation after 4 hrs by HPLC-MS analysis; type: ADME; settings: recombinant enzyme
Chain of Cytochrome P450 3A4 (P08684 whole entry): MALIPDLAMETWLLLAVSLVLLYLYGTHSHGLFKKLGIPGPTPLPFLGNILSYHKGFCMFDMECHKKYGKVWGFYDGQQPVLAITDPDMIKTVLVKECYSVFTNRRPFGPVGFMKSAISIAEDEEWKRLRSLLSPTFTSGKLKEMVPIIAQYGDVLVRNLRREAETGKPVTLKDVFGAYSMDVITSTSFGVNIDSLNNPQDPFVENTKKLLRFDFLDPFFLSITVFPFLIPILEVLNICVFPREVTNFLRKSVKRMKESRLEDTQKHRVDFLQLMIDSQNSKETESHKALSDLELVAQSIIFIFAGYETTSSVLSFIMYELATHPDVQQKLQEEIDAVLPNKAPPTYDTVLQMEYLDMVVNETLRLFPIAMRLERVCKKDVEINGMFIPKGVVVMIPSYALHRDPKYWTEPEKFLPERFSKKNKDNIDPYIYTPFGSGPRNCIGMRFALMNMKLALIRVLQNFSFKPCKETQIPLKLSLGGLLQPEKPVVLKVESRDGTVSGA

MDA-MB-468 [7] = assay: Cytotoxicity against human MDA-MB-468 cells after 72 hrs in presence of CYP inhibitor mefipristone by SRB assay; type: functional, cell-based
In short: (§2)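 MDA-MB-468 cells co-incubated for 72 h with drug plus a subtoxic concentration of a CYP inhibitor. Viability read by SRB assay: TCA fixation, sulforhodamine B staining, absorbance at 530-565 nm.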

MDA-MB-231 [8] = assay: Cell cycle arrest in human MDA-MB-231 cells assessed as accumulation at G2/M phase at 50 nM after 24 hrs by DAPI-staining based FACS analysis (reference value: 15.5%); type: functional
MDA-MB-468 [9] = assay: Cytotoxicity against human MDA-MB-468 cells after 72 hrs in presence of CYP1A1 inhibitor resveratrol by SRB assay; type: functional, cell-based; in short: as §1
Cytochrome P450 1B1 = target: T1, Cytochrome P450 1B1 (Homo sapiens, UniProt Q16678); assay: Prodrug activation assessed as human supersomes CYP1B1-mediated 3,4,5-trimethoxyphenyl 4-(2-oxoimidazolidin-1-yl)benzenesulfonate formation after 4 hrs by HPLC-MS analysis; type: ADME; settings: recombinant enzyme
T1 sequence (Q16678 whole entry): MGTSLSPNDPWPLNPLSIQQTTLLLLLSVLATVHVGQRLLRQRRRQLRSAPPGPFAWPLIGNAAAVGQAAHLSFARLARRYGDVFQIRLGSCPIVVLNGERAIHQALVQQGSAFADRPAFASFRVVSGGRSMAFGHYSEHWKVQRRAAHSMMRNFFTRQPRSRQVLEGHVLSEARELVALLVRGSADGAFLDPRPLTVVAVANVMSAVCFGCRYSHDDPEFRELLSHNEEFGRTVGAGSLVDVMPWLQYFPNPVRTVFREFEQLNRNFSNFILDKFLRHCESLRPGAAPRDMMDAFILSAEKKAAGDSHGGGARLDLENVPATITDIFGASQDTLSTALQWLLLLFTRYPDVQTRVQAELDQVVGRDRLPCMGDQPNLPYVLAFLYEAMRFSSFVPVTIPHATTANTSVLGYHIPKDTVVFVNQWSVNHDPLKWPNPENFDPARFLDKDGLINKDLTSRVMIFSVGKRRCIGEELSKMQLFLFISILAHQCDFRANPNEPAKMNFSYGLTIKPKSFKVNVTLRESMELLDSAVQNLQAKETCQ

MDA-MB-468 [10] = assay: Cytotoxicity against human MDA-MB-468 cells after 72 hrs in presence of CYP inhibitor pentachlorophenol by SRB assay; type: functional, cell-based; in short: as §2
MCF7 [11] = assay: Cell cycle arrest in human MCF7 cells assessed as accumulation at subG1 phase at 50 nM after 24 hrs by DAPI-staining based FACS analysis (reference value: 1.4%); type: functional
MDA-MB-468 [12] = assay: Cytotoxicity against human MDA-MB-468 cells after 72 hrs in presence of CYP1A1 inhibitor ketoconazole by SRB assay; type: functional, cell-based; in short: as §1
HT-29 = assay: Antiproliferative activity against human HT-29 cells after 48 hrs by SRB assay; type: functional, cell-based; settings: HT-29, 48 h
In short: (§3)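 SRB assay run as in the NCI screen with slight modifications. Seeding: HT-29 5.0 x 10^3, M21 3.5 x 10^3, MCF7 7.5 x 10^3 cells; cells preincubated 24 h. Drug in DMSO added at 0.75 to 1.0 x 10^5 nM for 48 h. TCA fixation, sulforhodamine B staining, absorbance 530-565 nm. At least two experiments in triplicate; runs accepted only when relative SD < 10%.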

MCF7 [13] = assay: Antiproliferative activity against human MCF7 cells after 48 hrs by SRB assay; type: functional, cell-based; settings: MCF7, 48 h; in short: as §3
MDA-MB-468 [14] = assay: Cytotoxicity against human MDA-MB-468 cells after 72 hrs in presence of CYP1A1 inhibitor capsaicin by SRB assay; type: functional, cell-based; in short: as §2
Chorioallantoic membrane = assay: Toxicity in chicken chorioallantoic membrane implanted with CYP1A1 transfected human HT1080 cells at 1 ug/egg, iv administered on day 11 post implantation measured on day 17; type: organism-based, Gallus gallus; settings: in vivo
In short: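 Fertilized chicken eggs bearing CYP1A1-transfected HT-1080 tumors on the CAM. On day 11, drug (40 mM DMSO stock) diluted in cremophor/EtOH/PBS 6.25/6.25/87.5, final DMSO < 0.5%. Given iv in 100 µL to 10–12 eggs per group. Embryos killed on day 17, tumor wet weight recorded, deaths and toxicity signs scored. Two independent experiments, 20–24 eggs in total.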

MDA-MB-468 [15] = assay: Cytotoxicity against human MDA-MB-468 cells after 72 hrs in presence of CYP1A1 inhibitor alpha-naphthoflavone by SRB assay; type: functional, cell-based; in short: as §2
MDA-MB-468 [16] = assay: Cytotoxicity against human MDA-MB-468 cells after 72 hrs in presence of CYP inhibitor salicylamide by SRB assay; type: functional, cell-based; in short: as §2
M21 = assay: Antiproliferative activity against human M21 cells after 48 hrs by SRB assay; type: functional, cell-based; settings: M21, 48 h; in short: as §3
MDA-MB-468 [17] = assay: Cell cycle arrest in human MDA-MB-468 cells assessed as accumulation at G0/G1 phase at 50 nM after 24 hrs by DAPI-staining based FACS analysis (reference value: 63.3%); type: functional

Compound: COc1cc(OS(=O)(=O)c2ccc(N3CCNC3=O)cc2)cc(OC)c1OC
Activity (MDA-MB-468 [1]): 13.3%
Activity (MCF7 [2]): 10.7%
Activity (MCF7 [3]): 44.1%
Activity (MDA-MB-231 [4]): 7.3%
Activity (MDA-MB-231 [5]): 8.9%

fold induction at 18 h, 0.01 µM (CYP1A1 mRNA): 2
Drug metabolism (Cytochrome P450 3A4): Metabolite_Notdetected
Drug metabolism (Cytochrome P450 1B1): Metabolite_Notdetected
IC50 (HT-29): 3.6 µM
IC50 (MCF7 [13]): 0.01 µM
Compound: CCCCN1CCN(c2ccc(S(=O)(=O)Oc3cc(OC)c(OC)c(OC)c3)cc2)C1=O
Activity (MDA-MB-468 [6]): inactive
Activity (MDA-MB-468 [7]): Active
Activity (MDA-MB-231 [8]): 15.6%
Activity (MDA-MB-468 [9]): inactive
Activity (MDA-MB-468 [10]): Active
Activity (MCF7 [11]): 4.3%
Activity (MDA-MB-468 [12]): inactive
Activity (MDA-MB-468 [14]): inactive
Activity (Chorioallantoic membrane): Non-Toxic
Activity (MDA-MB-468 [15]): inactive
Activity (MDA-MB-468 [16]): Active
IC50 (M21): 3.8 µM
Activity (MDA-MB-468 [17]): 13.2%
